Calls of active or inactive are those of the source. The calls are words filed in the database; no cut-off is given here.
How the values were obtained:
[1] = biological target: Quadruplex DNA; assay: Displacement of Thiazole orange from c-Kit2 G4 quadruplex DNA incubated for 3 mins by spectrofluorimetry; assay type: nucleic-acid assay
How it was run: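 Pre-folded DNA (0.25 μM) in K phosphate/KCl buffer was mixed with thiazole orange: 0.50 μM for G4s, 0.75 μM for duplex. Ligand was added stepwise from 0.5 to 10 equiv, with 3 min equilibration at 20 °C after each addition. Excitation 495 nm; emission read at 543 nm. Displacement % = 100 − (F/F0 × 100). DC50 is the concentration giving 50% displacement.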

[2] = test system: Quadruplex DNA; assay: Binding affinity at FAM/TAMRA-tagged parallel Tel21 G4 quadruplex DNA assessed as melting temperature at 2 uM by FRET melting assay (reference value: 55.4 +/- 0.2 degreeC); assay type: nucleic-acid assay
How it was run: (§1)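 Dual FAM/TAMRA-labelled oligos (0.2 μM) in 20 mM K phosphate pH 7.0 with 5 mM KCl, annealed 90 °C 5 min, slow-cooled overnight, held 4 °C 24 h. The Tel21 parallel form was annealed at high DNA concentration. Ligand 2 μM. Unlabelled ds12 duplex competitor at 0, 5 or 10 μM final. Tm was read from FRET melting curves.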

[3] = test system: Quadruplex DNA; assay: Stabilization of c-Myc G4 quadruplex DNA assessed as change in melting temperature at 10 mol.equiv by circular dichroism melting assay; assay type: nucleic-acid assay
How it was run: (§2)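 CD melting from 20 to 100 °C at 1 °C/min, monitored at 264 nm (c-Kit1, c-Kit2, c-Myc, Tel23-p), 287 nm (Tel23-h) or 280 nm (hairpin). Ligand was at 10 mol equiv with folded DNA (15 μM G4, 30 μM hairpin). ΔTm is Tm with ligand minus Tm without, from curve fits, averaged over triplicates.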

[4] = test system: Quadruplex DNA; assay: Effect on c-Myc G4 quadruplex DNA architecture at 10 mol.equiv by circular dichroism spectral analysis; assay type: nucleic-acid assay
How it was run: (§3)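 CD spectra of 15 μM G4s or 30 μM hairpin in 20 mM K phosphate pH 7.0 with 5 mM KCl, after annealing. Recorded at 20 °C over 230–360 nm, three scans averaged, buffer baseline subtracted. Ligand was added at 10 mol equiv to the folded DNA from a 10 mM DMSO stock.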

[5] = test system: U2OS; assay: Cytotoxicity against human U2OS cells assessed as reduction in cell viability incubated for 24 hrs followed by 48 hrs of recovery in drug-free medium by MTT assay; assay type: functional, cell-based
How it was run: (§4)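 Cells grown in DMEM with 10% FBS and 1% glutamine at 37 °C, 5% CO2, and seeded 25 × 10^4 per well. Treatment began 24 h after seeding and lasted 1 or 24 h, followed by 48 h in drug-free medium. MTT was added for 1 h at 37 °C, then DMSO solubilization and absorbance at 595 nm. IC50 came from linear regression; two independent experiments, each in triplicate.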

[6] = Effect on hairpin-duplex DNA architecture at 10 mol.equiv by circular dichroism spectral analysis; how it was run: as §3
[7] = test system: HeLa; assay: Cytotoxicity against human HeLa cells assessed as reduction in cell viability incubated for 1 hr followed by 48 hrs of recovery in drug free medium by MTT assay; assay type: functional, cell-based; how it was run: as §4
[8] = test system: Quadruplex DNA; assay: Binding affinity at FAM/TAMRA-tagged parallel Tel21 G4 quadruplex DNA assessed as melting temperature at 2 uM in presence of 50 fold excess duplex DNA by FRET melting assay (reference value: 55.4 +/- 0.2 degreeC); assay type: nucleic-acid assay; how it was run: as §1
[9] = test system: Quadruplex DNA; assay: Stabilization of human Tel23 G4 quadruplex DNA assessed as change in melting temperature at 10 mol.equiv by circular dichroism melting assay; assay type: nucleic-acid assay; how it was run: as §2
[10] = test system: Quadruplex DNA; assay: Stabilization of c-Kit2 G4 quadruplex DNA assessed as change in melting temperature at 10 mol.equiv by circular dichroism melting assay; assay type: nucleic-acid assay; how it was run: as §2
[11] = test system: U2OS; assay: Induction of DNA:RNA hybrid formation in human U2OS cells assessed as increase in R loop formation at 10 uM incubated for 30 mins by S9.6 immunofluorescence microscopy; assay type: functional, cell-based
How it was run: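 U2OS cells were treated at 10 μM for 5–60 min, 24 h after seeding, then fixed in cold methanol and permeabilized with acetone. Stained with S9.6 antibody and anti-nucleolin. The nucleolar signal was subtracted from total nuclear S9.6 fluorescence, and values were normalized to the untreated mean; two biological replicates.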

CC(C)(C)c1cc(/C=N/NC(=N)N)c(O)c(/C=C2/C(=O)Nc3c2ccc2ccccc32)c1.Cl
DC50 [1]: 7.8 µM | Tm [2]: 68.6 °C | Activity [3]: Active | Activity [4]: inactive | IC50 [5]: 2.06 µM | Activity [6]: inactive | IC50 [7]: 3.94 µM | Tm [8]: 68.1 °C | ΔTm [9]: < 2 °C | Activity [10]: Active | Activity [11]: Active
